From PubChem BioAssay
ERAP1 HTS inh – human ERAP1 aminopeptidase inhibitors, primary screen, biochemical, single point, plate reader; Endoplasmic reticulum aminopeptidase 1 (Homo sapiens), Q9NZ08; recombinant ERAP1, Leu-AMC fluorescence, 60 min; inhibition, % at 10.7 µM; 0.15% of 340,000 active; AID 652197, 2013;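 active = mean replicate inhibition of at least 30%, or all replicates individually reaching that 30% level; inactive = mean below 30% and not every replicate reaching it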
E-selectin induc – E-selectin induction in HUVECs, primary screen, imaging, HUVEC, immunofluorescence imaging, single point | activation, % at 7.58 µM | 0.37% of 260,000 active | AID 686992, 2013 | P16581 | normalized: neutral wells 0, TNF-alpha wells 100;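 active = mean E-selectin-positive cell signal at least 10% of the positive control, reached in at least 60% of replicates, without over 20% cell loss; inconclusive = no rule given, readout overlaps actives, possibly toxicity-flagged; inactive = the rest, including those meeting only one limit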
Target sequence (P16581 whole entry, looked up): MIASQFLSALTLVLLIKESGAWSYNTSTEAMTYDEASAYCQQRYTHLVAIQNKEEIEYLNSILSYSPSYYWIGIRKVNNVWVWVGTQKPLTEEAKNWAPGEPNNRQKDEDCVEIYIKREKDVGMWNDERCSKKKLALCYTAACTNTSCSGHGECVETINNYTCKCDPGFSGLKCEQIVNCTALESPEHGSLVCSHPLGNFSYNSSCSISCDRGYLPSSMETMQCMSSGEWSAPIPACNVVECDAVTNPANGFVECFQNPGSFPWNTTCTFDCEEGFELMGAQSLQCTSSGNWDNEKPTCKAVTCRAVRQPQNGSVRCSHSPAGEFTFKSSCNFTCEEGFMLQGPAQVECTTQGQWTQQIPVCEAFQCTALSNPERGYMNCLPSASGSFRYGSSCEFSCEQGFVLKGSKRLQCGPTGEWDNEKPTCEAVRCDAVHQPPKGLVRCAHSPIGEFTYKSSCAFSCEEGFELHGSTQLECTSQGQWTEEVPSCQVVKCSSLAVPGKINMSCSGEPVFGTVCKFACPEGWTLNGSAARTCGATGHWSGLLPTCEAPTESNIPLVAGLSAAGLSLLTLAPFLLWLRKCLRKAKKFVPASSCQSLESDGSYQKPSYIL
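Read-out: % PE-positive cells | Test system: HUVEC | Doses: One compound dose added by pin transfer | Buffer or medium: EGM-2 over gelatin coat | Signal: Immunofluorescence imaging | Benchmarks: TNF-alpha, DMSO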
DENV2 CPE – inhibitors of DENV2 cytopathic effect, primary screen, cell-based, plate reader, single concentration | CPE inhibition, % at 9.99 µM | DENV2-infected cells, cytopathic effect rescue | 1.7% of 350,000 active | AID 651640, 2012; in the data active = CPE inhibition above about 20%, passing the limit was not always enough; inconclusive = no clear call, values can overlap the other calls; tested in BHK-21 cells
F508del corr – F508del CFTR correction, initial screen, CFBE line, single point; CFBE cells, YFP halide quenching; stimulated with forskolin plus potentiator P3; % fluorescence drop versus neutral controls; 0.36% of 350,000 active; AID 720511, 2013; activity (quench increase), % at 7.58 µM;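 active = mean added fluorescence quench of at least 8% versus neutral control, with both replicates also reaching 8%; inconclusive = only one of the mean or replicate conditions met; inactive = mean below 8% and not both replicates reaching 8%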;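 note: cells transiently co-express mutant CFTR-F508del with the halide-sensitive YFP; corrector assay measuring rescue of mutant channel to the surface after 24 h compound exposure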
FGF22 binding – binders of human FGF22 protein, primary screen, FGF22 synaptogenesis inhibitor project, biophysical, thermal shift, single point; recombinant FGF22 thermal shift, SYPRO orange fluorescence; percent of sucrose octasulfate shift, DMSO zero; activity (Tm shift, normalised), % at 9.99 µM; Fibroblast growth factor 22 (Homo sapiens), Q9HCT0; 1.5% of 340,000 active;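 active = mean Tm shift, scaled 0 neutral to 100 positive control, at about 1.3% or above, every replicate too, limit read from the data; inconclusive = no clear call, values can overlap the other calls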
Hits are given with their value; - = inactive; ? = inconclusive; . = no result given; ! = not active in a repeat. Most compounds without a hit are left out; they make up all but 3.7% or so of the library.

SMILES | ERAP1 HTS inh | E-selectin induc | DENV2 CPE | F508del corr | FGF22 binding
N/C(=N\OC(=O)c1ccc(=O)n(Cc2ccc(Cl)cc2)c1)c1ccccn1 | - | . | - | - | -
Cc1ccc(S(=O)(=O)Nc2ccc3c(c2)CC(=O)N([C@H](C)CO)C[C@H](C)[C@@H](CN(C)C(=O)Nc2cccc4ccccc24)O3)cc1 | - | - | 96.4 | - | -
N/C(=N\OC(=O)c1ccc2ccccc2c1)c1ccncc1 | - | . | - | . | -
COc1ccccc1N1CCN(C(=O)c2cn(Cc3ccccc3)nc2-c2cccnc2)CC1 | - | - | - | - | -
O=C(CCn1cncn1)N1CCCC(N2CCN(c3ccc(F)cc3)CC2)C1 (configuration not stated) | - | - | 43 | - | -
CCCN1C[C@@H](C)[C@@H](OC)CN(C)C(=O)c2cc(NC(=O)C3CCOCC3)ccc2OC[C@H]1C | - | - | 26 | - | -
COc1ccc(NC(=O)Nc2ccc3c(c2)C(=O)N([C@H](C)CO)C[C@H](C)[C@@H](CN(C)C(=O)Cc2ccccc2)OCCCC[C@@H](C)O3)cc1 | - | - | 68 | - | -
CC(=O)Nc1ccc(NC(=O)CSc2nc(N)c(NC(=O)c3ccccc3F)c(=O)[nH]2)cc1 | - | - | - | - | -
CCCCNC(=O)C(COCc1ccccc1)OC(=O)c1ccccc1 (configuration not stated) | - | . | - | - | -
COC(=O)c1cc2c(=O)c3ccccc3oc2nc1/C=C/N(C)C | - | - | - | 28 | -
N#C[C@@H]1[C@H](c2ccc(-c3cncnc3)cc2)[C@H](CO)N1C(=O)C1CC1 | - | - | - | - | -
CN(CC(=O)Nc1ccc(F)c(F)c1F)C(=O)CCCc1nc2ccccc2c(=O)[nH]1 | - | . | - | - | -
O=C(C[C@H]1CC[C@H]2[C@@H](COC[C@H](O)CN2C(=O)c2cccnc2)O1)NCc1ccc(-c2ccccc2)cc1 | - | - | 22.2 | - | -
Cc1cccc(NC(=O)NC(C)CCc2ccccc2)c1 (configuration not stated) | - | - | - | . | -
CN(C)c1ccc(C=c2c3ccccc3n3c2c2c([n+]3C)CCCC2)cc1 | - | 68 | - | - | -
CC(C)(C)c1ccc(OCCC(=O)OCC(=O)NC2CCS(=O)(=O)C2)cc1 (configuration not stated) | - | - | - | - | 43.2
COc1ccc(NC(=O)N(C)C[C@H]2Oc3c(NC(=O)CCCCCC(=O)Nc4ccccc4N)cccc3C(=O)N([C@@H](C)CO)C[C@@H]2C)cc1 | - | - | 30 | - | -
O=C(c1ccc2c3c(cccc13)CC2)C1CCCN(Cc2ccncc2)C1 (configuration not stated) | . | - | - | - | -
O=C(C[C@@H]1CC[C@H](NS(=O)(=O)c2ccc(F)cc2)[C@@H](CO)O1)NC1CCCCC1 | - | - | - | - | -
CCn1c(=O)n(CC)c2cc(N3CCCC3)c(NC(=O)c3ccccc3)cc21 | - | . | ? | - | -
COCC#Cc1cnc2c(c1)C(=O)N([C@@H](C)CO)C[C@H](C)[C@H](CN(C)C(=O)Nc1ccccc1OC)O2 | - | - | - | - | -
CO[C@H]1CN(C)C(=O)c2cc(NC(=O)NC(C)C)ccc2OC[C@H](C)NC[C@@H]1C | . | - | . | - | .
CCCCn1nc(NC(=O)CC(C)C)c2cc3cc(OC)ccc3nc21 | - | 55.6 | - | - | -
CN1C=C/C(=C\c2cc[n+](C)c3ccccc23)c2ccccc21 | 80 | - | - | - | -
C[C@@H]1CN([C@@H](C)CO)C(=O)c2cccc(NC(=O)CCCCCC(=O)Nc3ccccc3N)c2O[C@@H]1CN(C)Cc1ccc(Cl)c(Cl)c1 | - | - | - | - | -
SMILES | ERAP1 HTS inh | E-selectin induc | DENV2 CPE | F508del corr | FGF22 binding
CC(C)NC(=O)N1CC2(C1)[C@H](c1ccccc1)[C@@H](CO)N2C(=O)C1CCC1 | - | - | - | - | .
COc1ccc(C(=O)N2CCNC(=O)C2CC(=O)Nc2cccc(Cl)c2Cl)cc1 (configuration not stated) | - | - | 88.8 | - | -
CC(C)NC(=O)N(C)C[C@@H]1Oc2ccc(NC(=O)Cn3cnnn3)cc2C(=O)N([C@H](C)CO)C[C@@H]1C | . | - | . | - | .
COCCNC(=O)C1CCCN(C(=O)c2cc(-c3cccs3)oc2C)CC1 (configuration not stated) | - | - | - | 13 | -
O=C(C[C@H]1C[C@@H]2c3cc(NC(=O)NC4CCCCC4)ccc3O[C@@H]2[C@H](CO)O1)NC1CCCCC1 | - | - | - | - | .
COC(=O)[C@]1(CCS(=O)(=O)c2ccccc2)N=C(c2ccc(OCCCO)cc2)O[C@@H]1c1ccccc1CN=[N+]=[N-] | - | . | - | - | -
COc1ccc(Nc2nc3ccccc3s2)cc1 | - | . | ? | . | 2.6
O=C(COC(=O)CCC1CCCC1)Nc1ccccc1Br | - | - | - | - | -
CCN(CC)S(=O)(=O)c1ccc2c(c1)nc(CCC(=O)OCC(=O)Nc1c(F)cccc1F)n2C | - | . | 45 | - | -
CCCC(=O)Nc1ccc2c(c1)C(=O)N(C)C[C@@H](OC)[C@@H](C)CN(CC1CCCC1)[C@H](C)CO2 | - | - | - | - | -
CO[C@@H]1CN(C)C(=O)c2cc(NC(=O)CC(F)(F)F)ccc2OC[C@@H](C)N(S(=O)(=O)c2cn(C)cn2)C[C@@H]1C | - | - | - | - | -
COc1ccc(Cl)cc1C(=O)NNC(=O)CSc1nncn1C | - | - | - | - | 43
CCCN(C)C[C@H]1Oc2cc(-c3cccnc3)ccc2S(=O)(=O)N([C@@H](C)CO)C[C@H]1C | - | - | - | - | -
COc1ccc(C)cc1Nc1n[n+](-c2ccccc2)c(-c2ccc(C(=O)O)cc2)s1 | - | - | . | - | 44
COc1ccc(OCC(O)CN(CCO)CC(O)Cn2ccc3ccccc32)cc1 (configuration not stated) | - | . | - | - | 43
Cc1noc(C)c1NC(=O)N(C)C[C@@H]1Oc2c(NC(=O)c3ccc(-c4nccs4)cc3)cccc2C(=O)N([C@H](C)CO)C[C@@H]1C | - | . | 33 | - | -
